Test results reported in ChEMBL document CHEMBL5058577, “EUbOPEN Chemogenomics Library 2 (Multiplex)” (2022).

System: HEK-293T
Assay: Multiplex assay against HEK293T
Type: toxicity, cell-based
Conditions: human
Procedure, shortened: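 Phenotypes for tubulin, mitochondrial mass and membrane permeability are expressed as per cents of healthy-nucleus cells. Cells were stained live at seeding with Hoechst33342, BioTracker Green Microtubule Cytoskeleton Dye, MitoTracker Red and Annexin V Alexa Fluor 680, then imaged after compound addition on a CQ1 microscope at 37°C and 5% CO2. Machine-learning gating in CellPathfinder separated Hoechst high-intensity objects from normal cells, divided normal cells by nuclear state (healthy, pyknosed, fragmented) and divided pyknosed cells into mitotic or apoptotic.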

[1] = 12 h, 1 µM, compound concentration 1 uM, replicate 1
[2] = 12 h, 1 µM, compound concentration 1 uM, replicate 2
[3] = 12 h, 10 µM, compound concentration 10 uM, replicate 1
[4] = 12 h, 10 µM, compound concentration 10 uM, replicate 2
[5] = 24 h, 1 µM, compound concentration 1 uM, replicate 1
[6] = 24 h, 1 µM, compound concentration 1 uM, replicate 2
[7] = 24 h, 10 µM, compound concentration 10 uM, replicate 1
[8] = 24 h, 10 µM, compound concentration 10 uM, replicate 2
[9] = 48 h, 1 µM, compound concentration 1 uM, replicate 1
[10] = 48 h, 1 µM, compound concentration 1 uM, replicate 2
[11] = 48 h, 10 µM, compound concentration 10 uM, replicate 1
[12] = 48 h, 10 µM, compound concentration 10 uM, replicate 2

SMILES: COc1ccccc1N1CCN(C[C@@H](C(=O)NC(C)(C)C)c2ccccc2)CC1.Cl.Cl
- Population Apoptotic (%) [1]: 24%
- Population Fragmented Nuclei (%) [1]: 7%
- Population Healthy Nuclei (%) [1]: 77%
- Population Hoechst High Intensity Objects (%) [1]: 7%
- Population Membrane Permeable-Phenotype (%) [1]: 0%
- Population Mitochondria Different-Phenotype (%) [1]: 48%
- Population Mitotic Cells (%) [1]: 75%
- Population Normal (%) [1]: 92%
- Population Pyknosed Nuclei (%) [1]: 14%
- Population Tubulin-Different-Phenotype (%) [1]: 47%
- Total Cell Count [1]: 434
- Population Apoptotic (%) [2]: 42%
- Population Fragmented Nuclei (%) [2]: 4%
- Population Healthy Nuclei (%) [2]: 76%
- Population Hoechst High Intensity Objects (%) [2]: 6%
- Population Mitochondria Different-Phenotype (%) [2]: 77%
- Population Mitotic Cells (%) [2]: 57%
- Population Normal (%) [2]: 93%
- Population Pyknosed Nuclei (%) [2]: 19%
- Population Tubulin-Different-Phenotype (%) [2]: 35%
- Total Cell Count [2]: 300
- Population Apoptotic (%) [3]: 62%
- Population Fragmented Nuclei (%) [3]: 7%
- Population Healthy Nuclei (%) [3]: 69%
- Population Hoechst High Intensity Objects (%) [3]: 7%
- Population Membrane Permeable-Phenotype (%) [3]: 0%
- Population Mitochondria Different-Phenotype (%) [3]: 88%
- Population Mitotic Cells (%) [3]: 37%
- Population Normal (%) [3]: 92%
- Population Pyknosed Nuclei (%) [3]: 23%
- Population Tubulin-Different-Phenotype (%) [3]: 74%
- Total Cell Count [3]: 333
- Population Apoptotic (%) [4]: 58%
- Population Fragmented Nuclei (%) [4]: 5%
- Population Hoechst High Intensity Objects (%) [4]: 16%
- Population Mitochondria Different-Phenotype (%) [4]: 79%
- Population Mitotic Cells (%) [4]: 41%
- Population Normal (%) [4]: 83%
- Population Pyknosed Nuclei (%) [4]: 25%
- Population Tubulin-Different-Phenotype (%) [4]: 59%
- Total Cell Count [4]: 231
- Population Apoptotic (%) [5]: 19%
- Population Fragmented Nuclei (%) [5]: 8%
- Population Healthy Nuclei (%) [5]: 81%
- Population Hoechst High Intensity Objects (%) [5]: 4%
- Population Membrane Permeable-Phenotype (%) [5]: 0%
- Population Mitochondria Different-Phenotype (%) [5]: 31%
- Population Mitotic Cells (%) [5]: 80%
- Population Normal (%) [5]: 95%
- Population Pyknosed Nuclei (%) [5]: 9%
- Population Tubulin-Different-Phenotype (%) [5]: 29%
- Total Cell Count [5]: 563
- Population Apoptotic (%) [6]: 34%
- Population Fragmented Nuclei (%) [6]: 11%
- Population Healthy Nuclei (%) [6]: 76%
- Population Hoechst High Intensity Objects (%) [6]: 6%
- Population Mitochondria Different-Phenotype (%) [6]: 54%
- Population Mitotic Cells (%) [6]: 65%
- Population Normal (%) [6]: 93%
- Population Pyknosed Nuclei (%) [6]: 11%
- Population Tubulin-Different-Phenotype (%) [6]: 28%
- Total Cell Count [6]: 387
- Population Apoptotic (%) [7]: 45%
- Population Fragmented Nuclei (%) [7]: 8%
- Population Healthy Nuclei (%) [7]: 68%
- Population Hoechst High Intensity Objects (%) [7]: 7%
- Population Membrane Permeable-Phenotype (%) [7]: 0%
- Population Mitochondria Different-Phenotype (%) [7]: 77%
- Population Mitotic Cells (%) [7]: 54%
- Population Normal (%) [7]: 92%
- Population Pyknosed Nuclei (%) [7]: 23%
- Population Tubulin-Different-Phenotype (%) [7]: 61%
- Total Cell Count [7]: 377
- Population Apoptotic (%) [8]: 66%
- Population Healthy Nuclei (%) [8]: 76%
- Population Hoechst High Intensity Objects (%) [8]: 14%
- Population Mitochondria Different-Phenotype (%) [8]: 73%
- Population Mitotic Cells (%) [8]: 33%
- Population Normal (%) [8]: 85%
- Population Pyknosed Nuclei (%) [8]: 15%
- Population Tubulin-Different-Phenotype (%) [8]: 48%
- Total Cell Count [8]: 251
- Population Apoptotic (%) [9]: 22%
- Population Fragmented Nuclei (%) [9]: 13%
- Population Healthy Nuclei (%) [9]: 78%
- Population Hoechst High Intensity Objects (%) [9]: 2%
- Population Membrane Permeable-Phenotype (%) [9]: 1%
- Population Mitochondria Different-Phenotype (%) [9]: 19%
- Population Mitotic Cells (%) [9]: 77%
- Population Normal (%) [9]: 97%
- Population Pyknosed Nuclei (%) [9]: 8%
- Population Tubulin-Different-Phenotype (%) [9]: 18%
- Total Cell Count [9]: 908
- Population Apoptotic (%) [10]: 38%
- Population Fragmented Nuclei (%) [10]: 10%
- Population Healthy Nuclei (%) [10]: 80%
- Population Hoechst High Intensity Objects (%) [10]: 6%
- Population Membrane Permeable-Phenotype (%) [10]: 0%
- Population Mitochondria Different-Phenotype (%) [10]: 37%
- Population Mitotic Cells (%) [10]: 61%
- Population Normal (%) [10]: 93%
- Population Pyknosed Nuclei (%) [10]: 9%
- Population Tubulin-Different-Phenotype (%) [10]: 20%
- Total Cell Count [10]: 480
- Population Apoptotic (%) [11]: 50%
- Population Fragmented Nuclei (%) [11]: 14%
- Population Healthy Nuclei (%) [11]: 72%
- Population Hoechst High Intensity Objects (%) [11]: 6%
- Population Membrane Permeable-Phenotype (%) [11]: 0%
- Population Mitochondria Different-Phenotype (%) [11]: 59%
- Population Mitotic Cells (%) [11]: 49%
- Population Normal (%) [11]: 93%
- Population Pyknosed Nuclei (%) [11]: 13%
- Population Tubulin-Different-Phenotype (%) [11]: 44%
- Total Cell Count [11]: 467
- Population Apoptotic (%) [12]: 62%
- Population Fragmented Nuclei (%) [12]: 10%
- Population Healthy Nuclei (%) [12]: 76%
- Population Hoechst High Intensity Objects (%) [12]: 5%
- Population Mitochondria Different-Phenotype (%) [12]: 58%
- Population Mitotic Cells (%) [12]: 37%
- Population Normal (%) [12]: 94%
- Population Tubulin-Different-Phenotype (%) [12]: 36%
- Total Cell Count [12]: 375
